Assay results as given in ChEMBL document CHEMBL1141374 (J Med Chem, 2007).

How the values were obtained:
[1] = Cytotoxicity against P-glycoprotein-overexpressing KB-V1 cell line; type: cell-based; conditions: Homo sapiens
Method in brief: (§1)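 Log-phase cells were diluted to 20 000–30 000 cells/mL, seeded, and left to attach overnight. They were then exposed to compounds at 10^–5–10^–12 M for 72 h at 37 °C in 5% CO2. Viable cells were measured by MTT, with absorbance read at 595 nm. Each compound ran in triplicate in at least three independent assays. IC50 came from nonlinear regression, and average values were reported.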

ZR-75-1 = assay: Cytotoxicity against ZR-75-1 cell line; type: cell-based; conditions: Homo sapiens; method in brief: as §1
[2] = Cytotoxicity against KB-3-1 cell line; type: cell-based; conditions: Homo sapiens; method in brief: as §1
HeLa = assay: Cytotoxicity against HeLa cell line; type: cell-based; conditions: Homo sapiens; method in brief: as §1
HCT-116 = assay: Cytotoxicity against HCT116 cell line; type: cell-based; conditions: Homo sapiens; method in brief: as §1
Tubulin = assay: Inhibition of tubulin polymerization; type: protein-complex assay, Homo sapiens
Method in brief: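 Kit-based assay run per the manufacturer's instructions. Tubulin (>99% pure, 3 mg/mL) in G-PEM buffer, in a prewarmed plate with compound at 0.03–30 μM. OD340 nm read every 60 s at 37 °C for 1 h.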

SK-MEL-28 = assay: Growth inhibition in SK-MEL-28 cells; type: functional; conditions: Homo sapiens
NCI-H460 = assay: Growth inhibition in NCI-H460 cells; type: functional; conditions: Homo sapiens
OVCAR-3 = assay: Growth inhibition in OVCAR-3 cells; type: functional; conditions: Homo sapiens
BT-549 = assay: Growth inhibition in BT549 cells; type: functional; conditions: Homo sapiens
A498 = assay: Growth inhibition in A498 cells; type: functional; conditions: Homo sapiens
HT-29 = assay: Growth inhibition in HT29 cells; type: functional; conditions: Homo sapiens
COLO 205 = assay: Growth inhibition in COLO205 cells; type: functional; conditions: Homo sapiens
SN12C = assay: Growth inhibition in SN12C cells; type: functional; conditions: Homo sapiens
[3] = Growth inhibition in HCC15 cells; type: functional; conditions: Homo sapiens
TK-10 = assay: Growth inhibition in TK10 cells; type: functional; conditions: Homo sapiens
T47D = assay: Growth inhibition in T47D cells; type: functional; conditions: Homo sapiens
IGROV-1 = assay: Growth inhibition in IGROV1 cells; type: functional; conditions: Homo sapiens
DU-145 = assay: Growth inhibition in DU145 cells; type: functional; conditions: Homo sapiens
K562 = assay: Growth inhibition in K562 cells; type: functional; conditions: Homo sapiens
RXF 393 = assay: Growth inhibition in RXF393 cells; type: functional; conditions: Homo sapiens
OVCAR-4 = assay: Growth inhibition in OVCAR4 cells; type: functional; conditions: Homo sapiens
CAKI-1 = assay: Growth inhibition in CAK1-1 cells; type: functional; conditions: Homo sapiens
SK-MEL-5 = assay: Growth inhibition in SK-MEL-5 cells; type: functional; conditions: Homo sapiens
SW-620 = assay: Growth inhibition in SW620 cells; type: functional; conditions: Homo sapiens
SF-268 = assay: Growth inhibition in SF268 cells; type: functional; conditions: Homo sapiens
SNB-19 = assay: Growth inhibition in SNB19 cells; type: functional; conditions: Homo sapiens
SNB-75 = assay: Growth inhibition in SNB75 cells; type: functional; conditions: Homo sapiens
UO-31 = assay: Growth inhibition in UO31 cells; type: functional; conditions: Homo sapiens
HOP-92 = assay: Growth inhibition in HOP92 cells; type: functional; conditions: Homo sapiens
SF-539 = assay: Growth inhibition in SF539 cells; type: functional; conditions: Homo sapiens
OVCAR-8 = assay: Growth inhibition in OVCAR8 cells; type: functional; conditions: Homo sapiens
MDA-MB-435 = assay: Growth inhibition in MDA-MB-435 cells; type: functional; conditions: Homo sapiens
786-0 = assay: Growth inhibition in 786-0 cells; type: functional; conditions: Homo sapiens
[4] = Growth inhibition in MDA-MB-231/ATCC cells; type: functional; conditions: Homo sapiens
LOX IMVI = assay: Growth inhibition in LOX IMVI cells; type: functional; conditions: Homo sapiens
U-251 = assay: Growth inhibition in U251cells; type: functional; conditions: Homo sapiens
PC-3 = assay: Growth inhibition in PC3 cells; type: functional; conditions: Homo sapiens
ACHN = assay: Growth inhibition in ACHN cells; type: functional; conditions: Homo sapiens
SF-295 = assay: Growth inhibition in SF295 cells; type: functional; conditions: Homo sapiens
NCI-H226 = assay: Growth inhibition in NCI-H226 cells; type: functional; conditions: Homo sapiens
M14 = assay: Growth inhibition in M14 cells; type: functional; conditions: Homo sapiens
NCI-H23 = assay: Growth inhibition in NCI-H23 cells; type: functional; conditions: Homo sapiens
HL-60 = assay: Growth inhibition in HL60 cells; type: functional; conditions: Homo sapiens
UACC-257 = assay: Growth inhibition in UACC257 cells; type: functional; conditions: Homo sapiens
NCI/ADR-RES = assay: Growth inhibition in NCI/ADR-RES cells; type: functional; conditions: Homo sapiens
[5] = Growth inhibition in HS 578T cells; type: functional; conditions: Homo sapiens
MCF7 = assay: Growth inhibition in MCF7 cells; type: functional; conditions: Homo sapiens
EKVX = assay: Growth inhibition in EKVX cells; type: functional; conditions: Homo sapiens
[6] = Growth inhibition in HCC116 cells; type: functional; conditions: Homo sapiens
NCI-H522 = assay: Growth inhibition in NCI-H522 cells; type: functional; conditions: Homo sapiens
A549 = assay: Growth inhibition in A549 cells; type: functional; conditions: Homo sapiens
SK-OV-3 = assay: Growth inhibition in SKOV3 cells; type: functional; conditions: Homo sapiens
OVCAR-5 = assay: Growth inhibition in OVCAR5 cells; type: functional; conditions: Homo sapiens
UACC-62 = assay: Growth inhibition in UACC62 cells; type: functional; conditions: Homo sapiens
HOP-62 = assay: Growth inhibition in HOP62 cells; type: functional; conditions: Homo sapiens
NCI-H322M = assay: Growth inhibition in NCI-H322M cells; type: functional; conditions: Homo sapiens
HCC 2998 = assay: Growth inhibition in HCC2998 cells; type: functional; conditions: Homo sapiens
KM12 = assay: Growth inhibition in KM12 cells; type: functional; conditions: Homo sapiens
CCRF-CEM = assay: Growth inhibition in CCRF-CEM cells; type: functional; conditions: Homo sapiens

## COc1cc2c(c(OC)c1OC)-c1ccc(OC)c(=O)cc1[C@@H](NC(C)=O)CC2 [COLCHICINE]
[1]
  IC50: 620 nM
ZR-75-1
  IC50: 522 nM
[2]
  IC50: 3.99 nM
HeLa
  IC50: 1.84 nM
HCT-116
  IC50: 2.75 nM

## COc1cc(-c2nncn2-c2ccc3c(c2)CCN3C)cc(OC)c1OC
Tubulin
  IC50: > 10000 nM
HeLa
  IC50: 4100 nM
HCT-116
  IC50: 3290 nM

## COc1cc(-n2cnnc2-c2ccc3c(ccn3C)c2)cc(OC)c1OC
[1]
  IC50: 32.1 nM
Tubulin
  IC50: 5600 nM
[2]
  IC50: 15 nM
HeLa
  IC50: 18 nM
HCT-116
  IC50: 24.3 nM

## COc1ccc(-n2cnnc2-c2cc(OC)c(OC)c(OC)c2)cc1F
SK-MEL-28
  GI50: 39800 nM
NCI-H460
  GI50: 3160 nM
OVCAR-3
  GI50: 2090 nM
BT-549
  GI50: 9330 nM
A498
  GI50: 8130 nM
HT-29
  GI50: 3160 nM
COLO 205
  GI50: 3980 nM
[1]
  IC50: 1480 nM
SN12C
  GI50: 4680 nM
[3]
  GI50: 1660 nM
ZR-75-1
  IC50: 367 nM
TK-10
  GI50: > 100000 nM
T47D
  GI50: > 100000 nM
IGROV-1
  GI50: 4900 nM
DU-145
  GI50: 4790 nM
K562
  GI50: 759 nM
RXF 393
  GI50: 1700 nM
OVCAR-4
  GI50: 5250 nM
CAKI-1
  GI50: 2950 nM
SK-MEL-5
  GI50: 2570 nM
SW-620
  GI50: 4070 nM
SF-268
  GI50: 9330 nM
SNB-19
  GI50: 6310 nM
SNB-75
  GI50: 3020 nM
[2]
  IC50: 399 nM
UO-31
  GI50: 17800 nM
HOP-92
  GI50: 5370 nM
SF-539
  GI50: 3890 nM
OVCAR-8
  GI50: 6310 nM
MDA-MB-435
  GI50: 331 nM
786-0
  GI50: 3160 nM
[4]
  GI50: 6460 nM
LOX IMVI
  GI50: 5130 nM
U-251
  GI50: 5130 nM
PC-3
  GI50: 3020 nM
ACHN
  GI50: 5620 nM
SF-295
  GI50: 1860 nM
NCI-H226
  GI50: 7080 nM
M14
  GI50: 2240 nM
HeLa
  IC50: 173 nM
NCI-H23
  GI50: 2240 nM
HL-60
  GI50: 6030 nM
UACC-257
  GI50: > 100000 nM
NCI/ADR-RES
  GI50: 2000 nM
[5]
  GI50: 6460 nM
MCF7
  GI50: 1000 nM
HCT-116
  IC50: 365 nM
EKVX
  GI50: 89100 nM
[6]
  GI50: 3020 nM
NCI-H522
  GI50: 4570 nM
A549
  GI50: 12000 nM
SK-OV-3
  GI50: 8320 nM
OVCAR-5
  GI50: 5620 nM
UACC-62
  GI50: 3630 nM
HOP-62
  GI50: 2040 nM
NCI-H322M
  GI50: 8130 nM
HCC 2998
  GI50: 631 nM
KM12
  GI50: 1450 nM
CCRF-CEM
  GI50: 2570 nM

## COc1cc(-c2nncn2-c2ccc(N(C)C)cc2)cc(OC)c1OC
NCI-H460
  GI50: 178 nM
OVCAR-3
  GI50: 34.7 nM
BT-549
  GI50: 25100 nM
A498
  GI50: 490 nM
HT-29
  GI50: 30.9 nM
COLO 205
  GI50: 87.1 nM
[1]
  IC50: 323 nM
SN12C
  GI50: 724 nM
Tubulin
  IC50: 4100 nM
[3]
  GI50: 60.3 nM
ZR-75-1
  IC50: 308 nM
TK-10
  GI50: 1660 nM
T47D
  GI50: 47.9 nM
IGROV-1
  GI50: 95.5 nM
DU-145
  GI50: 1860 nM
K562
  GI50: 12.9 nM
RXF 393
  GI50: 1620 nM
OVCAR-4
  GI50: 20900 nM
CAKI-1
  GI50: 135 nM
SK-MEL-5
  GI50: 69.2 nM
SW-620
  GI50: 75.9 nM
SF-268
  GI50: 34.7 nM
SNB-19
  GI50: 204 nM
SNB-75
  GI50: 107 nM
[2]
  IC50: 119 nM
UO-31
  GI50: 955 nM
HOP-92
  GI50: 389 nM
SF-539
  GI50: 324 nM
OVCAR-8
  GI50: 2570 nM
MDA-MB-435
  GI50: < 10 nM
786-0
  GI50: 398 nM
[4]
  GI50: 1020 nM
LOX IMVI
  GI50: 219 nM
U-251
  GI50: 151 nM
PC-3
  GI50: 28.2 nM
ACHN
  GI50: 204 nM
SF-295
  GI50: 37.1 nM
NCI-H226
  GI50: 100000 nM
M14
  GI50: 50.1 nM
HeLa
  IC50: 29.6 nM
NCI-H23
  GI50: 6760 nM
HL-60
  GI50: 105 nM
UACC-257
  GI50: 100000 nM
NCI/ADR-RES
  GI50: 129 nM
[5]
  GI50: 417 nM
MCF7
  GI50: 275 nM
HCT-116
  IC50: 91.5 nM
EKVX
  GI50: > 100000 nM
[6]
  GI50: 60.3 nM
NCI-H522
  GI50: 57.5 nM
A549
  GI50: 398 nM
SK-OV-3
  GI50: 347 nM
OVCAR-5
  GI50: 4270 nM
UACC-62
  GI50: 95.5 nM
HOP-62
  GI50: 275 nM
NCI-H322M
  GI50: 2630 nM
HCC 2998
  GI50: 85.1 nM
KM12
  GI50: 26.3 nM
CCRF-CEM
  GI50: 61.7 nM
